Test system: MS2 coat protein
Assay: apparent Kd, MS2 coat protein; higher = weaker binding; RNA-MaP array; FMN 200 µM where present
Procedure, shortened: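 Designs were transcribed by stalled E. coli RNA polymerase on Illumina sequencing-chip clusters. They were titrated with SNAP-549-labelled MS2 coat protein from 0.7 or 1.5 nM, doubling to 3 µM, without and then with constant ligand. Buffer: 100 mM Tris-HCl pH 7.5, 80 mM KCl, 4 mM MgCl2, BSA, DTT, yeast tRNA, Tween-20. Green signal was normalised to red-channel RNA signal and control-cluster median Fmax. Apparent Kd is the median of filtered per-cluster binding-curve fits.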

[1] = designed as: OFF switch for flavin mononucleotide, no ligand
[2] = ligand present: flavin mononucleotide, designed as: OFF switch for flavin mononucleotide
[3] = designed as: ON switch for flavin mononucleotide, no ligand
[4] = ligand present: flavin mononucleotide, designed as: ON switch for flavin mononucleotide

Sequence	apparent Kd [1] [nM]	apparent Kd [2] [nM]	apparent Kd [3] [nM]	apparent Kd [4] [nM]
UGUUUUUUGGGAGGAUAUGUAAAUUUAAACAUGAGGAUCACCCAUGUGGAUCACCCAUGUAGAUAAUAGAAGGCCCUUUUUUUU	55.3	36.5		
AAUGAGACCGCAGGAUAUCCACAUGAGGAUCACCCAUGUUCUCAGGUCGUAAGCACGACCUGCGAGGAGAAGGGCGACCUCAUA			395	33.8
CCUGUAAUCCUAUAGGCUUGUUACAUGAGGAUCACCCAUGUCAAGGAUAUAACGUUAAGCUCAUGUUAGAAGGUGACAUGUGGU	164	58.6		
AGUACUACAGGAUAUACAUGAGUGAUACUCAUAUCCCUACUACAUGAGGAUCACCCAUGUAGAAGGGUAGUACA	11.7	10.1		
GCCAGGAUGUGAGGAUAUGCUGAGGAUAACUCAGCAGAAGGCACAUGAGGAUCACCCAUGUAAACCUAUAAUAAAUACCCUGGC	12.1	24.4		
UUGGACGUCGUAGGAUAUGUAGGAUAUUCCUACAUGAGGAUCACCCAUGUUGACAUGGAAGAAGGACAGAAGGACGACGUCCAU			173	4.59
GUAAGUACGAGAGGAUAUUGACAUGAGGAUCACCCAUGUAUUUGGGAGUGUUCACUGAAUUCUUACGAGAAGGCUUGUACAUAC	221	220		
CCUAGUUGGUAAGGAUAUCCUACACUGUUCUGACCCGUGCGAGCUACAUGAGGAUCACCCAUGUGGGAGAAGGUGCGUCAACGC	18.2	17.9		
GAAUAGGCAGGAUAUACAUGAGGAUCACCCAUGUGCUUGCGAUCGGCAAGCGAACAACGUAGAAGGGCCUUAAC	16.2	37.3		
GGGUUUGGAGGAUAUACAAUCCCGGGCCGAAAGGUUUGGGUACAUGAGGAUCACCCAUGUAGAAGGCCGGGCCC	19.2	27.3		
GUUAAGUGAGGAUAUGGUGAGUAGUGCCAGAGCGCUGCUCACCAGAAGGCACAUGAGGAUCACCCAUGUAUAGC	15.7	31.5		
AGUUAAUAUCGAGGAUAUCUCAUGGAUACAUGAGGAUCACCCAUGUGAAUGGGAGAAGGCGAUAUUAACAGCAUGUUACAUGCA			32	7.05
CUGAUGUUAGGAUAUCAGGCGCCCGCCACUAGCAGGGCGCAUGAGAAGGGACAUGAGGAUCACCCAUGUAGUAA	31.6	54.5		
GAUUGACAUGAGGAUCACCCAUGUGAGGAUAUCGGCCGGACCUUGUUAGCUUCCACCGCGAGAAGGCACAUAGG	30.9	41.6		
GAGACGUCAGGAUAUCUGAUGUCUAACUUCGGUUAGACAUCAGAGAAGGGACAUGAGGAUCACCCAUGUCUCAG	15.9	13.9		
UUAAUUAAUUAAUUAUACAUGAGGAUCACCCAUGUAAGUGAUCAGGAUAUCAGCUCGAUUAGAGCUGAGAAGGGAUCCAUGUAA			109	81.3
CGUUGUUAAGGAUAUGGACUCUUGAACAUGAGGAUCACCCAUGUGCGCGUGGUCUAAAUACCAGAAGGUGGCCGCC	31.7	29.3		
GGAUGUCAAAGACAUCCUAAACGAACAUGAGGAUCACCCAUGUAGGAUAUGCUACUCAAAGAGUAGCAGAAGGACAUGUGCCUU	35	238		
GAAAAACAUGAGGAUCACCCAUGUAAGGAUAUGCUGAAAAAACACUGGAAACAGUGCAGCAGAAGGUACAAAAG	65.1	103		
GGGUAGGUAGGAUAUGCGUGCAGGGUGUCUUCCAAUGAUCAACAUGAGGAUCACCCAUGUAGAAGGAUCGAGCU	331	319		
UGAUAUGUAGUAGGAUAUCAGGUUACAUGAGGAUCACCCAUGUUAGAUUGGUGGAUAGAUGUUGAUGAGAAGGACUUUUGAGUU	79.6	100		
AAAUUUAACGAAGGAUAUGGUUACAUGAGGAUCACCCAUGUGUGCCUUGUGAUGCUGAUUAAGUUCCAGAAGGUCGUAUACAUA	84.8	234		
UGUUGUAUUACAGGAUAUCUAUUAUUUUUAAUUAGAGAAGGGUAUUCACAUGAGGAUCACCCAUGUAUAUACGAGGAAGUUGUG			35.2	35.8
UACAUUUAACAGAAGGCGUUUAUAUAUAACUUACGAGGAUAUGUAUAACAUGAGGAUCACCCAUGUAACAUGGAGAGAAUAUCU			43.1	26.6
GCACUGGCAGGAUAUACAUGAGGAUCACCCAUGUGACCCUUGAAGUACUCGCGUACUCGUAGAAGGGCCUGUGC	102	520		
GAAUACCUAGGAUAUACAUGAGGAUCACCCAUGUCAGUAGACUGGGUAAAGUCUCUCAGUAGAAGGAGGACCCG	109	97.8		
AGAUGACAAAGUCAUCUCGCUCUGACAUGAGGAUCACCCAUGUAGGAUAUAUUACUCAAAGAGUAAUAGAAGGACAUGUGUCUG	36.3	115		
UGGUACAUGGGAGGAUAUCCUCAAGAGACAUGAGGAUCACCCAUGUAUUAUAUGCCUCAUGGCAUGGAGAAGGCCCAUGUACCU			179	153

Sequence	apparent Kd [1] [nM]	apparent Kd [2] [nM]	apparent Kd [3] [nM]	apparent Kd [4] [nM]
CUGGGUUAGGAGAAGGGCUAGAGUGUGAUAUAUUUGCCCGCGAGCACAUGAGGAUCACCCAUGUAGCAGGAUAUCCAAACCGGU	7.33	19.5		
AGAUGGUAUAUAGGAUAUCAUGUGCAAACAUGAGGAUCACCCAUGUAGAGACGUCAGUUUAAUAAUGAGAAGGAUAUACCAUCU			31.9	14.4
GGAUGACAUAGUCAUCCUUAACGAACAUGAGGAUCACCCAUGUAGGAUAUGCUACUCAAAGAGUAGCAGAAGGGCAUGUGUCUU	30.6	68.8		
UCAUACGUUGAGGAUAUGUCAGUUAGUAUAUUUACAGAAGGCGAUACAUGAGGAUCACCCAUGUUUAUGGGCAU	219	298		
ACUUUACGAGGAUAUACUGUCGGGCCUCGGGCAUACAUACGACAUGAGGAUCACCCAUGUAGAAGGCGUUUACU	33.6	61.1		
AUAAACCUAGGAUAUACAUGAGGAUCACCCAUGUAAGGGCAAUGCCCAUGCUCCUCAUGUAGAAGGAGGAGCAG	21.8	25.5		
AAUUCGUUCUAGAAGGUGCAUUUUUUAAACAUGCAAGGAUAUAGACAUGAGGAUCACCCAUGUCUAUGAGACAUCGGCCUCCUG	6.3	13.3		
UGACACUUGAGGGUCUCCCUUGACAUGAGGAUCACCCAUGUGCAGGAUAUACGUGUGAUGGUAUAGUAGAAGGGCACUCUAUGU	27.7	35.6		
CCGGAAACGGGUAGCCUGACAUGAGGAUCACCCAUGUAAUCCGAGGAUAUGGAUCCUAAUUGGAUCCAGAAGGUGGCAGGCUAC			463	127
GCACGAUCCUCAGGAUAUCACUGAAACAUGAGGAUCACCCAUGUGCGCAGAUGAGAAGGGAGGACUCCGUCUGACUAAAAGUUA			113	9.95
CGAUAACAUAGUUAUCCGUAGCGAACAUGAGGAUCACCCAUGUAGGAUAUGUUACUAAACUAGUAACAGAAGGACAUGAGUAUU	154	407		
UAAUCUCAGAUAGGAUAUAUAGGAUGAUUUAAGACUGAACAUGAGGAUCACCCAUGUGAUUAUCUGUAGAAGGAUCAAUUAGCC			476	365
AGUGUUUCGUUGUGACCCAUUCACAUGAGGAUCACCCAUGUAGAGGAUAUAGGUCACCACGGUUCCUAGAAGGCUGCAGGUGUG	5.71	7.3		
GAUCCGUCUGUUAGGAUAUGCUUUGGGCUUCCGCAGUAGAAGGAACAUGAGGAUCACCCAUGUCCGAUGCCGUC	33.4	43		
UGUCUAUUUGAAGGAUAUCUAAGCAUAAACCGUAGAGAAGGUCAAUUAUACAUGAGGAUCACCCAUGUUGAGAUUGAUGGGUUU	16.9	17.8		
GUCGGGAUUACAUGAGGAUCACCCAUGUCAGAACGGGCAGUCAGAAGGUGCCAUUAGGGAGAGGGUAAGGAUAUGAUUUUUGGC			11.3	9.92
AGCAUGUUUACAUGAGGAUCACCCAUGUUUAUUUAGGAUUUCAGAAGGUACAAUUUGUGUUAGAGUAAGGAUAUGAUAUAUGCG			12	8.48
UAGGACUACGUAGGAUAUGUAGUUGAUUUCUACAUGAGGAUCACCCAUGUUUGCAUUUUAUUAGGACAGAAGGACGUGGUAAAU			16.1	7.36
GUACGUGGACAGAAGGUGACAUGAGGAUCACCCAUGUUAGCUCGGGUACGAGCGAUCCGCGUGAUUGAGGAUAUGUCUGCGGGC	39.7	59		
ACUUAUAGAGGAUAUACAGAAUAUUACAUGAGGAUCACCCAUGUUCUUCAAUGUAUAUUUGUAGAAGGCUAAGGAA	50.6	249		
GAACGUAAAGAGAAGGGCUACUGGUUGAAACCUGCGGCCUCUGGAACAUGAGGAUCACCCAUGUAGCAGGAUAUCUUUGCAUUA	146	18.9		
GGAGAGGAAACAUGAGGAUCACCCAUGUGAGUGGUCCGAAUAUAGGAUAUCCACACGAGAAGUGUGGAGAAGGAUAACCUCUCC	73	90.2		
CCAGCGUAUGUGAGGAUAUGCUGGUCCUUGGAUCAGCAGAAGGCACAUGAGGAUCACCCAUGUGGAGACGUUGG	21.8	102		
GGCUAGUGAGGAUAUACGUGCAGUCCUCAGUCGCCAGUCGGACAUGAGGAUCACCCAUGUAGAAGGUAUCGGCA	35.8	38.9		
GGGUACAUCGGAGGAUAUCAUGUAAAUACAUGAGGAUCACCCAUGUCUAUGGAGACAUCGGAGAUUGAGAAGGCCGAUGUACCG			14.4	150
UUGCGGUAGGAGAAGGACAGAGGCGGAAACACAUACAUGAGGAUCACCCAUGUAGGAUAUCCUACCUAACGCGGACUCCUCCAG	5.85	6.43		
CUUUAGUGAGGAUAUGUGGCUUCGAUCGUGAGAUCGAGGCUACAGAAGGCACAUGAGGAUCACCCAUGUUCCUG	15.7	48.5		
